Measured values: ChEMBL document CHEMBL1129983, “Synthesis and structure-activity relationships of carboxylated chalcones: a novel series of CysLT1 (LTD4) receptor antagonists” (J Med Chem, 1997)

What was measured:
[1] = target: T1, Cysteinyl leukotriene receptor 1 (Cavia porcellus) (UniProt Q2NNR5); assay: Percent inhibition against Cysteinyl leukotriene D4 receptor in guinea pig lung membranes using [3H]LTD4 4 at 10 e-5 M; format: cell membranes; conditions: Membrane
T1 sequence (whole entry): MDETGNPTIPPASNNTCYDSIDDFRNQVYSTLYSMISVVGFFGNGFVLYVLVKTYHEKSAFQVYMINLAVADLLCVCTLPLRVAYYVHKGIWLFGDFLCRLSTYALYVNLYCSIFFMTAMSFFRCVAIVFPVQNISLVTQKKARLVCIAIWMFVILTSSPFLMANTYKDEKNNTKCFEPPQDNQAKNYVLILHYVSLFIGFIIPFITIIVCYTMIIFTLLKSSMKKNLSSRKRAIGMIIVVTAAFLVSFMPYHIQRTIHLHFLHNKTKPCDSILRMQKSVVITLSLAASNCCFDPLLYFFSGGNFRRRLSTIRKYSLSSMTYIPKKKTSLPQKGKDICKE
Summary of the method: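 Same [3H]LTD4 (0.2 nM) filtration binding with guinea pig lung membranes, PIPES pH 7.5, 22 °C, 30 min. Percent inhibition = (maximum binding − counts at highest drug concentration) / maximum binding × 100.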

[2] = target: Cysteinyl leukotriene receptor 1 (Cavia porcellus); assay: Displacement of [3H]LTD4 from Cysteinyl leukotriene D4 receptor in guinea pig lung membranes
Cavia porcellus [3] = species on record: Cavia porcellus; assay: Inhibition of LTD4 induced contraction of guinea pig ileum; format: functional
Summary of the method: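 Male guinea pig ileum segments (2 cm), 20 mL organ bath, Tyrode's with atropine and pyrilamine (10⁻⁶ M each), 29 °C, 95% O2/5% CO2, 1.0 g resting tension, isotonic recording. Compounds in DMSO (10⁻⁵ to 3 × 10⁻⁹ M) preincubated 30 min; indomethacin 10⁻⁶ M added 10 min before 10⁻⁸ M LTD4. IC50 from percent inhibition across concentrations.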

Cavia porcellus [4] = species on record: Cavia porcellus; assay: Inhibition of ovalbumin-induced contraction (10 ng/mL) of guinea pig trachea at 10 uM.; format: functional
Summary of the method: (§1)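 Ovalbumin-sensitized male Hartley guinea pigs (2 mg ip, ≥2 weeks prior). Tracheal ring strips in Krebs with 3 µM indomethacin, 37 °C, 95% O2/5% CO2, 0.5 g tension, 60 min equilibration. Drug 10 µM preincubated 30 min, then ovalbumin challenge for 20–60 min, followed by 10 µM carbachol. Antigen response expressed as percent of the carbachol contraction.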

Cavia porcellus [5] = assay: Inhibition of LTD4 induced increase of vascular permeability after injection of 10 ng/site at […] intraperitoneally; format: functional
Cavia porcellus [6] = assay: Inhibition of LTD4 induced increase of vascular permeability after injection of 10 ng/site at 10 mg/kg intraperitoneally; format: functional; conditions: ip, route intraperitoneal
Summary of the method: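 Male Hartley guinea pigs (~300 g), fasted 24 h with water available, dosed ip at 10 mg/kg in 0.5% carboxymethylcellulose or saline. One hour later Evans blue 50 mg/kg iv, then LTD4 intradermally on the back. Dorsal skin removed 30 min later, dye extracted and quantified. Reported as percent inhibition versus control.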

Cavia porcellus [7] = species on record: Cavia porcellus; assay: Inhibition of ovalbumin-induced contraction (10 ng/mL) of guinea pig trachea at 10 uM; format: functional; summary of the method: as §1

Row | Kd [2] | SMILES | further results
1 |  | N#Cc1ccc(C(=O)/C=C/c2ccc(OCc3ccc4ccccc4n3)cc2)cc1 | inhibition [1]: 9%
2 | 62400 nM | CCOCCn1c(COc2ccc(/C=C/C(=O)c3ccc(C(=O)O)cc3O)cc2)nc2ccccc21 | 
3 | 175 nM | O=C(O)COc1ccc(O)c(C(=O)/C=C/c2cccc(/C=C/c3ccc4ccccc4n3)c2)c1 | 
4 | 828 nM | O=C(/C=C/c1cccc(/C=C/c2ccc3ccccc3n2)c1)c1cc(Cl)cc(-c2nn[nH]n2)c1O | 
5 | 209 nM | O=C(/C=C/c1cccc(OCc2ccc3ccccc3n2)c1)c1cc(-c2nn[nH]n2)ccc1O | 
6 | 21 nM | O=C(/C=C/c1cccc(/C=C/c2ccc3ccccc3n2)c1)c1cc(-c2nn[nH]n2)ccc1O | IC50 (Cavia porcellus [3]): 46 nM
7 | 188 nM | COc1ccc(C(=O)O)cc1C(=O)/C=C/c1ccc(OCc2ccc3ccccc3n2)cc1 | 
8 |  | O=C(Nc1cccc2c(=O)cc(-c3nnn[nH]3)oc12)c1ccc(OCCCCc2ccccc2)cc1 | Inhibition (Cavia porcellus [4]): 80%; Inhibition (Cavia porcellus [5]): 100%
9 |  | CCCCOc1ccc(C(=O)O)cc1C(=O)/C=C/c1ccc(OCc2ccc3ccccc3n2)cc1 | inhibition [1]: 42%
10 | 732 nM | O=C(O)c1cc(Cl)cc(C(=O)/C=C/c2ccc(OCc3ccc4ccccc4n3)cc2)c1O | 
11 | 140 nM | O=C(O)c1cc(F)cc(C(=O)/C=C/c2cccc(/C=C/c3ccc4ccccc4n3)c2)c1O | 
12 | 205 nM | O=C(O)c1cc(Br)cc(C(=O)/C=C/c2cccc(OCc3ccc4ccccc4n3)c2)c1O | 
13 | 307 nM | O=C(O)c1cccc(C(=O)/C=C/c2ccc(OCc3ccc4ccccc4n3)cc2)c1O | 
14 | 239 nM | O=C(/C=C/c1ccc(/C=C/c2ccc3ccc(Cl)cc3n2)cc1)c1cc(-c2nn[nH]n2)ccc1O | 
15 | 208 nM | CC(C)(C)c1cc(C(=O)O)c(O)c(C(=O)/C=C/c2cccc(/C=C/c3ccc4ccccc4n3)c2)c1 | 
16 | 26 nM | O=C(O)c1cccc(C(=O)/C=C/c2cccc(/C=C/c3ccc4ccccc4n3)c2)c1O | IC50 (Cavia porcellus [3]): 52 nM; Inhibition (Cavia porcellus [4]): 0%; inhibition in vivo at 10 mg/kg (Cavia porcellus [6]): < 10%
17 | 2100 nM | O=C(O)c1cc(Br)cc(C(=O)/C=C/c2ccc(OCc3ccc4ccccc4n3)cc2)c1O | 
18 |  | CCCc1c(OCC(O)COc2ccc3c(=O)cc(C(=O)O)oc3c2CCC)ccc(C(C)=O)c1O (stereo not given) [FPL-55712] | Inhibition (Cavia porcellus [7]): 38%
19 |  | O=C(O)c1ccc(O)c(C(=O)/C=C/c2ccccc2OCc2ccc3ccccc3n2)c1 | inhibition [1]: 18%
20 | 19200 nM | O=C(/C=C/c1cccc(OCc2ccc3ccccc3c2)c1)c1cc(-c2nn[nH]n2)ccc1O | 
21 | 4310 nM | N#Cc1ccc(O)c(C(=O)/C=C/c2ccc(OCc3ccc4ccccc4n3)cc2)c1 | 
22 | 449 nM | N#Cc1cc(Cl)cc(C(=O)/C=C/c2cccc(/C=C/c3ccc4ccccc4n3)c2)c1O | 
23 | 196 nM | O=C(/C=C/c1ccc(OCc2ccc3ccc(Cl)cc3n2)cc1)c1cc(-c2nn[nH]n2)ccc1O | 

Row | Kd [2] | SMILES | further results
24 | 585 nM | O=C(O)c1ccc(O)c(C(=O)/C=C/c2ccc(/C=C/c3ccc4ccccc4n3)cc2)c1 | 
25 |  | O=C(/C=C/c1ccc(OCc2ccc3ccccc3n2)cc1)c1cc(-c2nn[nH]n2)ccc1O | IC50 (Cavia porcellus [3]): 240 nM; Inhibition (Cavia porcellus [4]): 52%; inhibition in vivo at 10 mg/kg (Cavia porcellus [6]): 72%
26 |  | O=C(O)c1cc(Cl)cc(C(=O)/C=C/c2cccc(/C=C/c3ccc4ccccc4n3)c2)c1O | IC50 (Cavia porcellus [3]): 360 nM; inhibition in vivo at 10 mg/kg (Cavia porcellus [6]): < 10%
27 |  | CCOC(=O)c1ccc(O)c(C(=O)/C=C/c2ccc(OCc3ccc4ccccc4n3)cc2)c1 | inhibition [1]: 16%
28 |  | O=C(O)c1ccc(O)c(C(=O)/C=C/c2ccc(OCc3ccccc3)cc2)c1 | inhibition [1]: 23%
29 | 8850 nM | CCOCCn1c(COc2cccc(/C=C/C(=O)c3cc(-c4nn[nH]n4)ccc3O)c2)nc2ccccc21 | 
30 | 357 nM | COC(=O)c1ccc(OC)c(C(=O)/C=C/c2ccc(OCc3ccc4ccccc4n3)cc2)c1 | 
31 |  | Cn1c(COc2ccc(/C=C/C(=O)c3cc(-c4nn[nH]n4)ccc3O)cc2)nc2ccccc21 | IC50 (Cavia porcellus [3]): 190 nM
32 | 527 nM | CCOCCn1c(COc2ccc(/C=C/C(=O)c3cc(-c4nn[nH]n4)ccc3O)cc2)nc2ccccc21 | 
33 |  | O=C(/C=C/c1ccc(OCc2ccc3ccccc3c2)cc1)c1cc(-c2nn[nH]n2)ccc1O | inhibition [1]: 4%
34 | 14800 nM | O=C(O)c1cc(Br)cc2c(=O)cc(-c3ccc4ccccc4n3)oc12 | 
35 | 204 nM | O=C(O)COc1ccc(C(=O)/C=C/c2cccc(/C=C/c3ccc4ccccc4n3)c2)c(O)c1 | 
36 | 233 nM | O=C(/C=C/c1ccc(OCc2nccs2)cc1)c1cc(-c2nn[nH]n2)ccc1O | 
37 |  | O=C(O)c1ccc(O)c(C(=O)/C=C/c2ccccc2OCc2ccccc2)c1 | inhibition [1]: 0%
38 | 200 nM | O=C(O)c1cccc(C(=O)/C=C/c2ccc(/C=C/c3ccc4ccccc4n3)cc2)c1O | 
39 | 396 nM | O=C(O)c1cc(F)cc(C(=O)/C=C/c2ccc(OCc3ccc4ccccc4n3)cc2)c1O | 
40 | 10500 nM | CCOCCn1c(COc2cccc(/C=C/C(=O)c3cc(Cl)cc(C(=O)O)c3O)c2)nc2ccccc21 | 
41 | 1210 nM | O=C(O)c1ccc(C(=O)/C=C/c2ccc(OCc3ccc4ccccc4n3)cc2)c(O)c1 | 
42 |  | N#Cc1ccc(C(=O)/C=C/c2cccc(OCc3ccc4ccccc4n3)c2)cc1 | inhibition [1]: 7%
43 | 928 nM | O=C(O)c1ccc(C(=O)/C=C/c2cccc(OCc3ccc4ccccc4n3)c2)c(O)c1 | 
44 |  | N#Cc1ccc(O)c(C(=O)/C=C/c2cccc(OCc3ccc4ccccc4n3)c2)c1 | inhibition [1]: 38%
45 |  | O=C(/C=C/c1cccc(/C=C/c2ccc3ccccc3n2)c1)c1cc(OCc2nn[nH]n2)ccc1O | IC50 (Cavia porcellus [3]): 23 nM; Inhibition (Cavia porcellus [7]): 0%
46 | 11100 nM | O=C(O)c1ccc(O)c(C(=O)/C=C/c2ccc3ccccc3n2)c1 | 
